Source: ChEMBL document CHEMBL5385869, “Novel 4-aminoquinolines: Synthesis, inhibition of the Mycobacterium tuberculosis enoyl-acyl carrier protein reductase, antitubercular activity, SAR, and preclinical evaluation” (Eur J Med Chem, 2023)
≈ marks a conversion by molar mass, not a printed value. Calls of active or inactive are those of the source. The calls are words filed in the database; no cut-off is given here.

Columns and labels:
[1] = biological target: T1, Enoyl-[acyl-carrier-protein] reductase [NADH] (Mycobacterium tuberculosis, UniProt P9WGR1); experiment: Inhibition of Mycobacterium tuberculosis InhA-catalysed chemical reaction in presence of NADH measured for 1 min by UV/Visible spectrophotometry
T1 sequence (P9WGR1 whole entry): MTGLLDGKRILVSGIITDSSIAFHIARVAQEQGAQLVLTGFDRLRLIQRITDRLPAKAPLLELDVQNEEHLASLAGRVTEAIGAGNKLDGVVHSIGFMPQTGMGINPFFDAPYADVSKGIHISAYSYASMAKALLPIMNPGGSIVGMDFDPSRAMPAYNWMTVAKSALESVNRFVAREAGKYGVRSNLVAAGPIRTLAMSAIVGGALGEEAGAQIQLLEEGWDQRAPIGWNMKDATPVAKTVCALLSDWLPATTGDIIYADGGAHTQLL
Procedure, shortened: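 Recombinant MtInhA reaction at 25 °C in 100 mM Pipes pH 7.0, started by adding 2.2 μM enzyme and followed for 1 min. Substrate is DD-CoA, made from 2-trans-dodecenoic acid and CoA.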

[2] = system: Mycobacterium tuberculosis; experiment: Antibacterial activity against pan-sensitive Mycobacterium tuberculosis H37Rv ATCC 27294 measured after 7 days by resazurin dye based assay; format: functional; settings: H37Rv ATCC 27294, 168 h, time 7 day
Procedure, shortened: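 Resazurin reduction microplate assay (REMA) in Middlebrook 7H9 broth with 10% ADC and 5% DMSO. Compounds come from 2 mg/mL DMSO stocks and are 2-fold serially diluted, top concentration 0.08–40 μg/mL depending on solubility. MIC is the lowest concentration preventing the blue-to-pink colour change. Three independent experiments; the reported value is the modal or the highest value.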

[3] = system: Mycobacterium tuberculosis; experiment: Antibacterial activity against Mycobacterium tuberculosis H37Rv ATCC 27294 infected in CF-1 mouse assessed as reversal of bacterial growth in spleen at 300 uM/kg, po administered daily for 14 days starting from 7 days post infection; format: functional, organism-based; settings: time 14.0 day
Procedure, shortened: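 Mice treated by gavage from 7 days post-infection for 14 days, daily, at 300 or 450 μM/kg. Lungs and spleen homogenized in saline and plated for CFU. Comparisons are against vehicle and early-control groups.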

[4] = Selectivity index, ratio of CC50 for African green monkey Vero cells by MTT assay to MIC for pan-sensitive Mycobacterium tuberculosis H37Rv ATCC 27294; format: toxicity, cell-based; settings: read-out: Selectivity Index
[5] = biological target: T2, Enoyl-[acyl-carrier-protein] reductase [NADH] (Mycobacterium tuberculosis) (UniProt P9WGR1); experiment: Binding affinity to Mycobacterium tuberculosis InhA assessed as change in entropy at 250 uM in presence of NADH by fluorescence spectroscopy
T2 sequence (whole entry): T1 sequence (P9WGR1 whole entry)

[6] = Cytotoxicity against African green monkey Vero cells assessed as reduction in cell viability incubated for 72 hrs by neutral red uptake assay; format: toxicity, cell-based; settings: chlorocebus sabaeus
Procedure, shortened: (§1)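 Cells grown in DMEM with 10% FBS. HepG2 seeded at 4 × 10³ and Vero at 2 × 10³ cells/well, 24 h before dosing. Compounds at 1, 5 and 20 μM in 1% DMSO for 72 h at 37 °C, 5% CO2. MTT readout: 5 mg/mL reagent for 4 h, absorbance at 595 nm. Neutral red readout: 25 μg/mL dye for 3 h, then acid-ethanol desorb. Viability is expressed relative to 1% DMSO controls.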

[7] = biological target: T2, Enoyl-[acyl-carrier-protein] reductase [NADH] (Mycobacterium tuberculosis); experiment: Time dependent inhibition of Mycobacterium tuberculosis InhA
[8] = Cytotoxicity against African green monkey Vero cells assessed as reduction in cell viability incubated for 72 hrs by MTT assay; format: toxicity, cell-based; settings: chlorocebus sabaeus; procedure, shortened: as §1
[9] = Selectivity index, ratio of CC50 for human HepG2 cells by neutral red uptake assay to MIC for pan-sensitive Mycobacterium tuberculosis H37Rv ATCC 27294; format: toxicity; settings: read-out: Selectivity Index
[10] = Selectivity index, ratio of CC50 for human HepG2 cells by MTT assay to MIC for pan-sensitive Mycobacterium tuberculosis H37Rv ATCC 27294; format: toxicity; settings: read-out: Selectivity Index
[11] = biological target: T1, Enoyl-[acyl-carrier-protein] reductase [NADH]; experiment: Noncompetitive inhibition of Mycobacterium tuberculosis InhA using DD-CoA as substrate assessed as inhibition constant for enzyme-substrate-inhibitor ternary complex in presence of varying concentrations of NADH by double reciprocal plot analysis
[12] = biological target: T1, Enoyl-[acyl-carrier-protein] reductase [NADH]; experiment: Binding affinity to Mycobacterium tuberculosis InhA assessed as dissociation constant at 250 uM at 25 degreeC in presence of NADH by fluorescence spectroscopy
Procedure, shortened: (§2)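 Titration of pre-formed MtInhA:NADH complex (2 mL of 3 μM enzyme with 20 μM NADH), adding microliter aliquots of 250 μM ligand stock with dilution kept ≤1%. Intrinsic fluorescence read at 295 nm excitation, 310–500 nm emission. Temperatures 15, 20, 25 and 30 °C. KD is fitted to a hyperbolic isotherm. ΔH°, ΔS° and ΔG° come from van't Hoff analysis of KD across temperatures.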

[13] = Cytotoxicity against human HepG2 cells assessed as reduction in cell viability incubated for 72 hrs by neutral red uptake assay; format: toxicity, cell-based; procedure, shortened: as §1
[14] = biological target: T2, Enoyl-[acyl-carrier-protein] reductase [NADH] (Mycobacterium tuberculosis); experiment: Binding affinity to Mycobacterium tuberculosis InhA assessed as change in enthalpy at 250 uM in presence of NADH by fluorescence spectroscopy
[15] = biological target: T2, Enoyl-[acyl-carrier-protein] reductase [NADH] (Mycobacterium tuberculosis); experiment: Binding affinity to Mycobacterium tuberculosis InhA assessed as gibbs free energy change at 250 uM in presence of NADH by fluorescence spectroscopy; procedure, shortened: as §2
[16] = biological target: T1, Enoyl-[acyl-carrier-protein] reductase [NADH]; experiment: Noncompetitive inhibition of Mycobacterium tuberculosis InhA using DD-CoA as substrate assessed as inhibition constant for enzyme-inhibitor binary complex in presence of varying concentrations of NADH by double reciprocal plot analysis
[17] = Selectivity index, ratio of CC50 for African green monkey Vero cells by neutral red uptake assay to MIC for pan-sensitive Mycobacterium tuberculosis H37Rv ATCC 27294; format: toxicity, cell-based; settings: read-out: Selectivity Index
[18] = Cytotoxicity against human HepG2 cells assessed as reduction in cell viability incubated for 72 hrs by MTT assay; format: toxicity, cell-based; procedure, shortened: as §1
[19] = biological target: T1, Enoyl-[acyl-carrier-protein] reductase [NADH]; experiment: Competitive inhibition of Mycobacterium tuberculosis InhA using varying concentrations of DD-CoA as substrate assessed as inhibition constant for enzyme-inhibitor binary complex in presence of NADH by Lineweaver-Burk plot analysis
Procedure, shortened: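 Steady-state kinetics with recombinant MtInhA in 100 mM Pipes pH 7.0 at 25 °C. NADH fixed at 60 μM, DD-CoA varied 15–135 μM, inhibitor at fixed-varied levels of 0.2–4 μM. Kis is fitted to the competitive inhibition equation.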

Row | Structure (SMILES) | IC50 [1] [µM] | MIC [2] [µM] | other results
1 | CCc1cc(Nc2ccc(N3CCCCC3)cc2)c2cc(Cl)ccc2n1 | 2.9 | 1.7 (≈ 0.622 µg/mL) | –
2 | COc1ccc2nc(C)cc(Nc3ccc(N4CCCCC4)cc3)c2c1 | 4.7 | 3.6 (≈ 1.25 µg/mL) | –
3 | CO[C@H]1/C=C/O[C@@]2(C)Oc3c(C)c(O)c4c(O)c(c(/C=N/N5CCN(C)CC5)c(O)c4c3C2=O)NC(=O)/C(C)=C\C=C\[C@H](C)[C@H](O)[C@@H](C)[C@@H](O)[C@@H](C)[C@H](OC(C)=O)[C@@H]1C [RIFAMPIN] | – | 0.05 (≈ 0.0411 µg/mL) | –
4 | CCOC(=O)c1ccc2nc(C)cc(Nc3ccc(N4CCN(Cc5ccccc5)CC4)cc3)c2c1 | 26.2 | 10.4 (≈ 5 µg/mL) | –
5 | CCOC(=O)c1ccc2nc(C)cc(Nc3ccc(CC)cc3)c2c1 | 41.3 | 29.9 (≈ 10 µg/mL) | –
6 | Cc1cc(Nc2ccc(-n3cccn3)cc2)c2cc(Br)ccc2n1 | 4.85 | 3.3 (≈ 1.25 µg/mL) | –
7 | Cc1cc(Nc2ccc(N3CCCCC3)cc2)c2cc(C#N)ccc2n1 | 19.6 | 14.6 (≈ 5 µg/mL) | –
8 | Cc1cc(Nc2ccc(N3CCCCC3)cc2)c2cc([N+](=O)[O-])ccc2n1 | 18.6 | 6.9 (≈ 2.5 µg/mL) | –
9 | CC[C@@H](CO)NCCN[C@@H](CC)CO | – | – | Activity [3]: inactive
10 | Cc1ccc2nc(C)cc(Nc3ccc(N4CCCCC4)cc3)c2c1 | 17.2 | 7.5 (≈ 2.49 µg/mL) | –
11 | CCOC(=O)c1ccc2nc(C)cc(Nc3ccc(-n4cnc5ccccc54)cc3)c2c1 | 42.1 | > 47.3 | –
12 | CCOC(=O)c1ccc2nc(C)cc(Nc3ccc(C(=O)N4CCCC4)cc3)c2c1 | 44.5 | > 49.6 | –
13 | CCOC(=O)c1ccc2nc(C)cc(Nc3ccc(N4CCC(C)CC4)cc3)c2c1 | 10.9 | 6.2 (≈ 2.5 µg/mL) | –
14 | CCOC(=O)c1ccc2nc(C)cc(Nc3ccc(-n4cccn4)cc3)c2c1 | 8 | > 6.7 | –
15 | CCOC(=O)c1ccc2nc(C)cc(Nc3ccc(N4CCSCC4)cc3)c2c1 | > 50 | > 12.3 | –
16 | CCOc1ccc2nc(C)cc(Nc3ccc(N4CCCCC4)cc3)c2c1 | 9.5 | 6.9 (≈ 2.49 µg/mL) | –
17 | CCOC(=O)c1ccc2nc(C)cc(Nc3ccc(N4CCOCC4)cc3)c2c1 | 19.5 | 51.1 (≈ 20 µg/mL) | –
18 | Cc1cc(Nc2ccc(N3CCCCC3)cc2)c2cc(F)ccc2n1 | 38.3 | 14.9 (≈ 5 µg/mL) | –
19 | CCCc1ccc(Nc2cc(C)nc3ccc(C(=O)OCC)cc23)cc1 | 19.6 | 14.3 (≈ 4.98 µg/mL) | –
20 | Cc1cc(Nc2ccc(N3CCCCC3)cc2)c2cc(N(C)C)ccc2n1 | 20 | 6.9 (≈ 2.49 µg/mL) | –
21 | Cc1cc(Nc2ccc(N3CCCCC3)cc2)c2cc(C(C)C)ccc2n1 | 8.2 | 6.9 (≈ 2.48 µg/mL) | –
22 | CCc1cc(Nc2ccc(N3CCCCC3)cc2)c2cc(Br)ccc2n1 | 1.54 | 0.75 (≈ 0.308 µg/mL) | –
23 | Cc1cc(Nc2ccc(N3CCC(C)CC3)cc2)c2cc(Br)ccc2n1 | 1.4 | 0.7 (≈ 0.287 µg/mL) | selectivity ratio [4]: 13.8; deltaS [5]: 8.3 cal/mol/K; CC50 at 72 h [6]: 6.2 µM; TDI [7]: inactive; CC50 at 72 h [8]: 9.7 µM; selectivity ratio [9]: 17.4; selectivity ratio [10]: 7.6; Ki [11]: 0.69 µM; Kd [12]: 1.25 µM; CC50 at 72 h [13]: 12.2 µM; deltaH [14]: -5.6 kcal/mol; deltaG [15]: -8 kcal/mol; Ki [16]: 0.72 µM; selectivity ratio [17]: 8.9; CC50 at 72 h [18]: 5.3 µM; Ki [19]: 0.79 µM
24 | Cc1cc(Nc2ccc(N3CCC(c4ccccc4)CC3)cc2)c2cc(Br)ccc2n1 | > 50 | 1.33 (≈ 0.628 µg/mL) | –
25 | CCOC(=O)c1ccc2nc(C)cc(Nc3ccc(N4CCCC4)cc3)c2c1 | 21.7 | 13.3 (≈ 4.99 µg/mL) | –
26 | CCCCc1ccc(Nc2cc(C)nc3ccc(C(=O)OCC)cc23)cc1 | 11.2 | 6.9 (≈ 2.5 µg/mL) | –
27 | Cc1cc(Nc2ccc(N3CCCC3CO)cc2)c2cc(Br)ccc2n1 (stereo not given) | > 50 | 12.1 (≈ 4.99 µg/mL) | –
28 | CCOC(=O)c1ccc2nc(C)cc(Nc3ccc(CN4CCCCC4)cc3)c2c1 | > 50 | 49.6 (≈ 20 µg/mL) | –
